# Experimental data gathered from unrelated publications.
# Lines come from different studies, so protocols differ.
SMILES,tested on,test,system,conditions,quantity,value
Nc1nc2c(ncn2COCCO)c(=O)[nH]1,Human alphaherpesvirus 2,"viral replication, inhibitor, qPCR",Vero,,IC50,220 nM
NCC(=O)Nc1ccccc1/N=c1\cc(-c2ccc3c(c2)OCO3)oc2ccccc12,NCI-H1975,"cell growth or viability, CCK-8",,1 µM,inhibition,1.26%
COc1cccc(NC(=O)Nc2nc3cc(-c4ccc5ncn(CCC6CCCCC6)c(=O)c5c4)ccc3s2)c1,NCI-H1975,"cell growth or viability, MTT",,72 h,IC50,> 20000 nM
CCCn1cnc2ccc(-c3ccc(NC(=O)CC(C)CC)nc3)cc2c1=O (stereo not shown),NCI-H1975,"cell growth or viability, CCK-8",,72 h,IC50,1350 nM
c1ccc(Oc2ccc(Nc3c4c(nc5ccccc35)CCC4)cc2)cc1,Leishmania amazonensis,"parasite growth, MTT",,promastigote,IC50,1090 nM
CCCCC(=O)Nc1ccc(-c2ccc3ncn(CCC(C)C)c(=O)c3c2)cn1,NCI-H1975,"cell growth or viability, CCK-8",,72 h,IC50,540 nM
COCCC(=O)Nc1ccccc1/N=c1\cc(-c2ccc3c(c2)OCO3)oc2ccccc12,NCI-H1975,"cell growth or viability, CCK-8",,1 µM,inhibition,3.84%
O=C(Nc1nc2cc(-c3ccc4ncn(Cc5ccccc5)c(=O)c4c3)ccc2s1)c1ccccc1,NCI-H1975,"cell growth or viability, MTT",,72 h,IC50,> 20000 nM
NCCCCC(=O)Nc1ccccc1/N=c1\cc(-c2ccc3c(c2)OCO3)oc2ccccc12,NCI-H1975,"cell growth or viability, CCK-8",,1 µM,inhibition,-2.12%
COc1cccc(NC(=O)Nc2nc3cc(-c4ccc5ncn(CCN6CCOCC6)c(=O)c5c4)ccc3s2)c1,NCI-H1975,"cell growth or viability, MTT",,72 h,IC50,> 20000 nM
O=C(Nc1ccc(-c2ccc3ncn(Cc4ccccc4)c(=O)c3c2)cn1)C1CCCC1,NCI-H1975,"cell growth or viability, CCK-8",,72 h,IC50,> 10000 nM
CCNC(=O)Nc1nc2cc(-c3ccc4ncn(Cc5ccccc5)c(=O)c4c3)ccc2s1,NCI-H1975,"cell growth or viability, MTT",,72 h,IC50,9890 nM
COc1ccc2/c(=N/c3ccccc3NC(=O)[C@@H](N)C(C)(C)C)cc(-c3ccc4c(c3)OCCO4)oc2c1,NCI-H1975,"cell growth or viability, CCK-8",,1 µM,inhibition,4.59%
CCCCn1cnc2ccc(-c3ccc(NC(=O)Nc4ccc(OC)cc4)nc3)cc2c1=O,NCI-H1975,"cell growth or viability, CCK-8",,72 h,IC50,> 10000 nM
COc1ccc2/c(=N/c3ccccc3NC(=O)[C@@H](N)C(C)(C)C)cc(-c3ccc4c(c3)OCO4)oc2c1,NCI-H1975,"cell growth or viability, CCK-8",,1 µM,inhibition,9.4%
CCCCn1cnc2ccc(-c3ccc(NC(=O)CCC)nc3)cc2c1=O,NCI-H1975,"cell growth or viability, CCK-8",,72 h,IC50,1270 nM
